# Results as given in ChEMBL document CHEMBL1147582, “Approaches towards the stabilization of hemiaminal function at ornithine unit of mulundocandin” (2004).
# Tests used:
# Assay type in all cases: functional
# Aspergillus fumigatus [1] = assay: Antifungal activity against Aspergillus fumigatus at a concentration of 2 mg/mL in MeOH; Zone: very hazy
# How it was run: (§1)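 Standard agar-well diffusion on Sabouraud agar bioassay plates, seeded with C. albicans strain IV or A. fumigatus strain AF-1. Read-out is the inhibition zone produced around the well. Zone appearance is scored as hazy, very hazy, hazy diffused or very hazy diffused, and judged against the zone of the parent mulundocandin.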
# Aspergillus fumigatus [2] = assay: Antifungal activity against Aspergillus fumigatus at a concentration of 5 mg/mL in MeOH; Zone: hazy diffused; how it was run: as §1
# Candida albicans [3] = assay: Antifungal activity against Candida albicans at a concentration of 1 mg/mL in MeOH; how it was run: as §1
# Candida albicans [4] = assay: Antifungal activity against Candida albicans at a concentration of 5 mg/mL in MeOH; how it was run: as §1
# Aspergillus fumigatus [5] = assay: Antifungal activity against Aspergillus fumigatus at a concentration of 2 mg/mL in MeOH; Zone: hazy diffused; how it was run: as §1
# Candida albicans [6] = assay: Antifungal activity against Candida albicans at an intraperitoneal dose of 20 mg/kg twice a day for 6 days in mice
# How it was run: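 Swiss mice were infected with C. albicans and treated intraperitoneally at 20 mg/kg ×6, b.i.d. Kidneys were homogenized and the approximate CFU per gm kidney was counted. Comparator groups were the parent compound, fluconazole and untreated infected controls.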
# Aspergillus fumigatus [7] = assay: Antifungal activity against Aspergillus fumigatus at a concentration of 2 mg/mL in MeOH; Zone: very hazy diffused; how it was run: as §1
# Candida albicans [8] = assay: Antifungal activity against Candida albicans at an intraperitoneal dose of 20 mg/kg twice a day for 6 days in mice in experiment 1
# How it was run: (§2)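 Swiss mice infected with C. albicans; compounds given intraperitoneally at 20 mg/kg, ×6, b.i.d. Kidneys homogenized and colony-forming units counted per gram of kidney (approximate). Untreated infected control group included; fluconazole at the same dose used as standard.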
# Aspergillus fumigatus [9] = assay: Antifungal activity against Aspergillus fumigatus at a concentration of 1.1 mg/mL in MeOH; Zone: hazy diffused; how it was run: as §1
# Candida albicans [10] = assay: Antifungal activity against Candida albicans at a concentration of 0.1 mg/mL in MeOH; how it was run: as §1
# Candida albicans [11] = assay: Antifungal activity against Candida albicans at an intraperitoneal dose of 20 mg/kg twice a day for 6 days in mice in experiment 2; how it was run: as §2
# Candida albicans [12] = assay: Antifungal activity against Candida albicans at a concentration of 1.1 mg/mL in MeOH; how it was run: as §1
# Aspergillus fumigatus [13] = assay: Antifungal activity against Aspergillus fumigatus at a concentration of 1 mg/mL in MeOH; Zone: hazy; how it was run: as §1
# Candida albicans [14] = assay: Antifungal activity against Candida albicans at a concentration of 1 mg/mL in MeOH; Zone: hazy; how it was run: as §1
# Aspergillus fumigatus [15] = assay: Antifungal activity against Aspergillus fumigatus at a concentration of 5 mg/mL in MeOH; Zone: hazy; how it was run: as §1
# Aspergillus fumigatus [16] = assay: Antifungal activity against Aspergillus fumigatus at a concentration of 2 mg/mL in MeOH; Zone: hazy; how it was run: as §1
# Aspergillus fumigatus [17] = assay: Antifungal activity against Aspergillus fumigatus at a concentration of 5 mg/mL in MeOH; Zone: very hazy diffused; how it was run: as §1
# Aspergillus fumigatus [18] = assay: Antifungal activity against Aspergillus fumigatus at a concentration of 2 mg/mL in MeOH; Zone: diffused; how it was run: as §1
# Candida albicans [19] = assay: Antifungal activity against Candida albicans at a concentration of 2 mg/mL in MeOH; Zone: hazy; how it was run: as §1
Structure (SMILES),Zone size (Aspergillus fumigatus [2]) [mm],Zone size (Candida albicans [3]) [mm],Zone size (Candida albicans [4]) [mm],Zone size (Aspergillus fumigatus [5]) [mm],also measured
CCC(C)CCCCCCCCCCC(=O)N[C@@H]1C[C@@H](O)C(S(=O)(=O)CC(=O)OC)NC(=O)[C@@H]2[C@@H](O)[C@@H](C)CN2C(=O)C(CO)NC(=O)C([C@@H](O)[C@H](O)c2ccc(O)cc2)NC(=O)[C@@H]2C[C@@H](O)CN2C(=O)C(C(C)O)NC1=O (some centres undefined),29,20,26,,Zone size (Aspergillus fumigatus [1]): 24 mm
CCC(C)CCCCCCCCCCC(=O)N[C@@H]1C[C@@H](O)C(O)NC(=O)[C@@H]2[C@@H](O)[C@@H](C)CN2C(=O)[C@H](CO)NC(=O)[C@H]([C@@H](O)Cc2ccc(O)cc2)NC(=O)[C@@H]2C[C@@H](O)CN2C(=O)[C@H]([C@@H](C)O)NC1=O (some centres undefined),,30,,30,Approximate colony formation unit (Candida albicans [6]): 180000000 (g kidney)-1
CCC(C)CCCCCCCCCCC(=O)N[C@@H]1C[C@@H](O)CNC(=O)[C@@H]2[C@@H](O)[C@@H](C)CN2C(=O)[C@H](CO)NC(=O)[C@H]([C@@H](O)C(O)c2ccc(O)cc2)NC(=O)[C@@H]2C[C@@H](O)CN2C(=O)[C@H]([C@@H](C)O)NC1=O (some centres undefined),25,25,29,23,
CCC(C)CCCCCCCCCCC(=O)N[C@@H]1C[C@@H](O)[C@H](O)NC(=O)[C@@H]2[C@@H](O)[C@@H](C)CN2C(=O)[C@H](CO)NC(=O)[C@H]([C@@H](O)[C@H](O)c2ccc(O)cc2)NC(=O)[C@@H]2C[C@@H](O)CN2C(=O)[C@H]([C@@H](C)O)NC1=O (some centres undefined),,,,,Zone size (Aspergillus fumigatus [7]): 35 mm; Approximate colony formation unit (Candida albicans [8]): 150000000 (g kidney)-1; Zone size (Aspergillus fumigatus [9]): 29 mm; Zone size (Candida albicans [10]): 24 mm; Approximate colony formation unit (Candida albicans [11]): 12500000 (g kidney)-1; Zone size (Candida albicans [12]): 29 mm
CCC(C)CCCCCCCCCCC(=O)N[C@@H]1C[C@@H](O)CNC(=O)[C@@H]2[C@@H](O)[C@@H](C)CN2C(=O)[C@H](CO)NC(=O)[C@H]([C@@H](O)Cc2ccc(O)cc2)NC(=O)[C@@H]2C[C@@H](O)CN2C(=O)[C@H]([C@@H](C)O)NC1=O (some centres undefined),35,,38,30,Zone size (Aspergillus fumigatus [13]): 25 mm; Approximate colony formation unit (Candida albicans [6]): 7700000 (g kidney)-1; Zone size (Candida albicans [14]): 24 mm
CCC(C)CCCCCCCCCCC(=O)N[C@@H]1C[C@H](O)C(C#N)NC(=O)[C@@H]2[C@@H](O)[C@@H](C)CN2C(=O)[C@H](CO)NC(=O)[C@H]([C@@H](O)[C@H](O)c2ccc(O)cc2)NC(=O)[C@@H]2C[C@@H](O)CN2C(=O)[C@H]([C@@H](C)O)NC1=O (some centres undefined),27,19,25,20,
CCC(C)CCCCCCCCCCC(=O)N[C@@H]1C[C@@H](O)[C@H](OCc2ccccc2)NC(=O)[C@@H]2[C@@H](O)[C@@H](C)CN2C(=O)C(CO)NC(=O)C([C@@H](O)Cc2ccc(O)cc2)NC(=O)[C@@H]2C[C@@H](O)CN2C(=O)C(C(C)O)NC1=O (some centres undefined),18,,17,15,
CCC(C)CCCCCCCCCCC(=O)N[C@@H]1C[C@@H](O)C(OCc2ccccc2)NC(=O)[C@@H]2[C@@H](O)[C@@H](C)CN2C(=O)C(CO)NC(=O)C([C@@H](O)[C@H](O)c2ccc(O)cc2)NC(=O)[C@@H]2C[C@@H](O)CN2C(=O)C(C(C)O)NC1=O (some centres undefined),,,16,,Zone size (Aspergillus fumigatus [15]): 26 mm; Zone size (Aspergillus fumigatus [16]): 24 mm
CCC(C)CCCCCCCCCCC(=O)N[C@@H]1C[C@@H](O)C(c2ccc(OC)c(OC)c2)NC(=O)[C@@H]2[C@@H](O)[C@@H](C)CN2C(=O)C(CO)NC(=O)C([C@@H](O)[C@H](O)c2ccc(O)cc2)NC(=O)[C@@H]2C[C@@H](O)CN2C(=O)C(C(C)O)NC1=O (some centres undefined),32,24,29,30,
CCC(C)CCCCCCCCCCC(=O)N[C@@H]1C[C@@H](O)C(OC)NC(=O)[C@@H]2[C@@H](O)[C@@H](C)CN2C(=O)C(CO)NC(=O)C([C@@H](O)[C@H](O)c2ccc(O)cc2)NC(=O)[C@@H]2C[C@@H](O)CN2C(=O)C(C(C)O)NC1=O (some centres undefined),,25,27,,Zone size (Aspergillus fumigatus [17]): 35 mm; Zone size (Aspergillus fumigatus [18]): 37 mm; Zone size (Aspergillus fumigatus [16]): 24 mm; Zone size (Candida albicans [19]): 26 mm
CCC(C)CCCCCCCCCCC(=O)N[C@@H]1C[C@@H](O)C(CN)NC(=O)[C@@H]2[C@@H](O)[C@@H](C)CN2C(=O)C(CO)NC(=O)C([C@@H](O)[C@H](O)c2ccc(O)cc2)NC(=O)[C@@H]2C[C@@H](O)CN2C(=O)C(C(C)O)NC1=O (some centres undefined),25,22,25,23,
OC(Cn1cncn1)(Cn1cncn1)c1ccc(F)cc1F [FLUCONAZOLE],,,,,Approximate colony formation unit (Candida albicans [8]): 380000 (g kidney)-1; Approximate colony formation unit (Candida albicans [11]): 10000 (g kidney)-1
